Screening data deposited in PubChem BioAssay by several laboratories.
STAT1 activator: STAT1 signaling activation; NIH 3T3 STAT1-luciferase reporter, IFN-gamma, luminescence; 100% = IFN-gamma alone, no compound; activation (% of control), % at 5.5 µM; 200,000 tested, 2.6% active;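 active = activation above the screen-wide mean activation plus 3 SD, cut at about 130% in these data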
STAT3 activator: increases IL-6 driven STAT3 reporter signal; 190,000 tested, 0.91% active; U3A cells, IL-6 STAT3-luciferase reporter, luminescence; 100% = signal with IL-6 EC80 alone; activation (% of control), % at 5.6 µM;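 active = activation above the screen-wide mean of compound activation plus 3 SD, cut at about 130% in these data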
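Detection: reporter luminescence signal / Assay system: STAT1-lacking human U3A cells, STAT3 luciferase reporter / Incubation: compound pre-incubation 1 h before IL-6, then 6 h stimulation at 37 °C / Control set: IL-6-only high control / Read-out: % activation relative to IL-6 control / Probe or stimulus: Interleukin-6, 33 ng/mL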
STAT1 inh: inhibitors of IFN-gamma induced STAT1 signaling. NIH 3T3 STAT1-luciferase reporter, luminescence. inhibition, % at 5.5 µM. 200,000 tested, 0.35% active. AID 920;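 active = inhibition above a set limit, the mean inhibition across all tested compounds plus 3 SD, cut at about 34% in these data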
FLuc inhib CS: Photinus pyralis luciferase inhibition counter-screen; ATPLite firefly luciferase biochemical luminescence, 10 min; inhibition, % at 10 µM; 200,000 tested, 1.5% active;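 active = inhibition above about 50% when tested at 10 µM, limit read from the data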
Target sequence (P08659 whole entry, looked up): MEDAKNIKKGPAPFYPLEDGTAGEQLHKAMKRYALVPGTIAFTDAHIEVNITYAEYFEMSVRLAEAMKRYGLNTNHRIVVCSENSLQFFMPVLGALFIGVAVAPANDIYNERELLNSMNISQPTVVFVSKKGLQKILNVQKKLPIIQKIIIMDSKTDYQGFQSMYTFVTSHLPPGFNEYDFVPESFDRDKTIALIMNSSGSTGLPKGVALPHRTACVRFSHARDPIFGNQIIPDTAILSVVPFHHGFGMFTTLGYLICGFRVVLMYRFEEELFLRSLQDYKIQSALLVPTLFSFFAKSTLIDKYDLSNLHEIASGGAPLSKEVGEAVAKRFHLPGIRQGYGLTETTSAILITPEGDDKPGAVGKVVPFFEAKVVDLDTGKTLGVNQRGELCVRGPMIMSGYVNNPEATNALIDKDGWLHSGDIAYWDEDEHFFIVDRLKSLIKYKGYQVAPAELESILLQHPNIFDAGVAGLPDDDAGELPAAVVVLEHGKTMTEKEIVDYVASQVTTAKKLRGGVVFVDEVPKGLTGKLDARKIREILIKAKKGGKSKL
FLuc stim CS: firefly luciferase counter-screen for stimulation assays; P08659; ATPlite luciferase biochemical, luminescence, 10 min; 0 = ATP-free wells, 1 = DMSO control; activation factor at 10 µM; 200,000 tested, under 10 active;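 active = luciferase activation factor, scaled between plate controls, of at least 2 with compound at 10 µM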
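Assay system – cell-free luciferase reagent · Medium – PBS-based ATP solution · Dosing – test compounds dosed from 2 mM stocks in 100% DMSO · Timing – 10 min, room temperature · Technique – light output (luminescence) · Measure – luminescence gain marking luciferase activators · Controls – No-ATP low control, compound-free enzyme-plus-ATP high control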
STAT3 inh: STAT3 signaling inhibition; U3A cells, IL-6 STAT3-luciferase reporter, luminescence; host cell line lacks STAT1; inhibition, % at 5.5 µM; 190,000 tested, 0.89% active; AID 862;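 active = inhibition above the mean inhibition across all screened compounds plus 3 SD, cut at about 44% in these data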
Each line names hits and unclear results; the compound was inactive in the other large screens. Rows were chosen to be rich in hits. Some 4.9% of all compounds tested hit in one or more screens of this group.

COCCNC(=O)C(c1cccnc1)N(Cc1ccc(C)cc1)C(=O)Cn1nnc2ccccc21 (stereo not drawn)	none
COc1ccc(-c2nc(NC(=O)CCNC(=O)c3ccco3)sc2C)cc1	none
CN(C)c1nc(N(C)C)nc(N(C#N)CN2C(=O)c3ccccc3S2(=O)=O)n1	none
CN(C)/C=N/c1sc2c(c1C#N)CCCC2	none
Nc1cc2sc(-c3ccc(C(=O)O)cc3)nc2cc1Cl	FLuc inhib CS 76
Cc1cccc(C)c1OC(=O)CSc1nnc(-c2ccccc2O)o1	none
C[C@@H]1CN(Cc2cn(C)nc2-c2cccc(Cl)c2)C[C@H](C)O1	none
CSc1nc(N)nc(-c2cccs2)c1C#N	none
CCOc1ccc(/C=C/C(=O)Nc2cccc(C(C)=O)c2)cc1	STAT1 activator 136, FLuc inhib CS 64
CC(C)N(CC(=O)Nc1ccc(Cl)cc1C(F)(F)F)C(=O)CCl	STAT1 inh 46, STAT3 inh 65
O=C(Nc1ccc(Cl)cn1)c1ccc(-c2cc(Cl)ccc2Cl)o1	none
CCOc1ccc(-c2ccc(SCC(=O)NCC3CCCO3)nn2)cc1 (stereo not drawn)	FLuc inhib CS 72.0
Cc1ccc(OCCOc2ccc(Br)cc2)c([N+](=O)[O-])n1	STAT1 activator 135
FC(F)(F)Oc1ccc(Nc2nc3ccccc3o2)cc1	STAT1 activator 134
C/C(CC(=O)NCc1ccco1)=N\NC(=O)COc1ccc(C)cc1	none
Cc1ccsc1/C=N\NC(=O)c1ccc2c(c1)OCO2	FLuc inhib CS 77
O=C(COC(=O)c1ccccc1C(=O)c1ccc(Cl)cc1)NCC1CCCO1 (stereo not drawn)	none
Cc1ccc(C(=O)Oc2ccc(N3C(=O)CCC3=O)c(C)c2)cc1	FLuc inhib CS 54
N/C(Cc1cccs1)=N\OC(=O)COc1ccccc1	none
COC(=O)CCN1CCN(S(=O)(=O)c2ccccc2Br)CC1	none
O=C(NCC1CCCO1)c1ccc2nc(N3CCCCC3)sc2c1 (stereo not drawn)	STAT1 activator 130
O=C(/C=C/c1cccc([N+](=O)[O-])c1)N1CCOCC1	none
COc1ccc(C(=O)Nc2cc(OC)c(Cl)cc2OC)cc1	none
Cc1ccc2nc(-c3ccccc3)cn2c1	STAT1 inh 84, FLuc inhib CS 96, STAT3 inh 103
COc1ccc(-c2nnn3c2nc(NCc2ccccc2)c2ccccc23)cc1	none
Cc1cccc(OCc2nnc(SCC(=O)O)n2Cc2ccccc2)c1	none
Cn1cccc1CNC(=O)Nc1ccc(Cl)c(Cl)c1	STAT1 activator 135
CCOC(=O)CCCCC(=O)c1[nH]c(=O)[nH]c1CSc1nnc2c3cc(Br)ccc3n(C)c2n1	STAT3 activator 133.6
O=C(Nc1nccs1)c1ccc(-c2ccc(Cl)cc2Cl)o1	STAT1 activator 146, FLuc inhib CS 69
COc1ccc(CN2CCNC(=O)C2CC(=O)NC2Cc3ccccc3C2)c(OC)c1 (stereo not drawn)	none
COc1ccc(NC(=O)CC2C(=O)N(c3ccc(F)cc3)C(=S)N2NC(=O)c2ccc(Cl)cc2)cc1 (stereo not drawn)	none
COc1ccc(/C=C/C(=O)c2ccccc2)c(OC)c1	STAT1 activator 147, FLuc inhib CS 71
CCOc1ccc(C(=O)Nc2ncccc2Cl)cc1	STAT1 activator 129.3
COc1ccc(C(=O)Nc2cc3c(oc2=O)CCCC3=O)cc1	STAT1 activator 137.9
CN(C)C(=O)CCc1nc(-c2ccc(C(C)(C)C)cc2)no1	FLuc inhib CS 52
O=C(NCCC1=CCCCC1)c1ccc(CN2CCOCC2)cc1	STAT1 activator 134
Cc1cc(C)c(CN2CCN(Cc3ccc(C)o3)C(CCO)C2)c(-n2cccn2)c1 (stereo not drawn)	none
Cc1cccc(COc2ncnc3nc[nH]c23)c1	none
Cc1ccccc1OCc1csc(N)n1	none
Cc1scc(C(=O)N/N=C/c2ccco2)c1C	FLuc inhib CS 54
Cc1cccc(NC(=O)c2cnc3n(c2=O)CCS3)c1	STAT1 activator 132
Cc1nc2nc(-c3ccccc3)cc(=O)n2[nH]1	FLuc inhib CS 55.7
O=C(NCCC1=CCCCC1)Nc1ccc2nsnc2c1	STAT1 activator 133
